Laboratory results from ChEMBL document CHEMBL1142407, “Angucyclinones from an Indonesian Streptomyces sp” (J Nat Prod, 2008).
The source made the active and inactive calls. The rule behind the calls is not given here.

What was measured:
Format in all cases: functional, organism-based
[1] = test system: Bacillus subtilis; test: Antibacterial activity against Bacillus subtilis at 20 to 120 ug/disk
How it was run: (§1)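 Agar diffusion test with compound loaded at 20 to 120 µg/disk. Read-out is a zone of growth inhibition of the test organism on agar. The same format covers bacteria (S. aureus, B. subtilis, E. coli, P. aeruginosa), the fungus Mucor miehei and the yeast Candida albicans.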

[2] = test system: Staphylococcus aureus; test: Antibacterial activity against Staphylococcus aureus at 20 to 120 ug/disk; how it was run: as §1
[3] = test system: Trichomonas vaginalis; test: Antiprotozoal activity against Trichomonas vaginalis
[4] = test system: Escherichia coli; test: Antibacterial activity against Escherichia coli at 20 to 120 ug/disk; how it was run: as §1
[5] = test system: Candida albicans; test: Antifungal activity against Candida albicans at 20 to 120 ug/disk; how it was run: as §1
[6] = test system: Pseudomonas aeruginosa; test: Antibacterial activity against Pseudomonas aeruginosa at 20 to 120 ug/disk; how it was run: as §1
[7] = test system: Rhizomucor miehei; test: Antifungal activity against Mucor miehei at 20 to 120 ug/disk; how it was run: as §1

| Compound | Activity [1] | Activity [2] | Activity [3] | Activity [4] | Activity [5] | Activity [6] | Activity [7] |
| --- | --- | --- | --- | --- | --- | --- | --- |
| C[C@@H]1CC(=O)C2=C(C1)C[C@@H](O)[C@]1(O)[C@H]2C(=O)c2cccc(O)c2[C@@H]1O | inactive | inactive | inactive | inactive | inactive | inactive | inactive |
| C[C@@H]1CC(=O)C2=C(CC[C@]3(O)[C@H]2C(=O)c2cccc(O)c2[C@@H]3O)C1 | inactive | inactive | inactive | inactive | inactive | inactive | inactive |
| C[C@@H]1CC(=O)C2=C(C[C@@H](O)[C@]3(O)[C@H]2C(=O)c2cccc(O)c2[C@@H]3O)[C@H]1O | inactive | inactive | inactive | inactive | inactive | inactive | inactive |
| C[C@@H]1CC(=O)C2=C(C3OC3[C@]3(O)[C@H]2C(=O)c2cccc(O)c2[C@@H]3O)[C@H]1O (stereo not given in full) | inactive | inactive | inactive | inactive | inactive | inactive | inactive |
| CC1CC(=O)C2(O)C(O)(CCC34OC32C(=O)c2cccc(O)c2C4O)C1 (stereo not given) | inactive | inactive | – | inactive | inactive | inactive | inactive |
| C[C@H]1CC(=O)c2c(ccc3c2C(=O)c2cccc(O)c2C3=O)[C@@H]1O | Active | – | – | – | – | Active | – |
| C[C@@H]1CC(=O)C2=C(C1)C1OC1[C@]1(O)[C@H]2C(=O)c2cccc(O)c2[C@@H]1O (stereo not given in full) | inactive | inactive | inactive | inactive | inactive | inactive | inactive |
| C[C@@H]1CC(=O)c2c(ccc3c2C(=O)c2cccc(O)c2C3=O)C1 | Active | – | – | – | – | Active | – |
